# Bioassay records (PubChem)
# NS3 helicase inh: inhibitors of Hepatitis C virus NS3 helicase; NS3 helicase DNA unwinding, Cy5 molecular beacon fluorescence; hit rate 0.56% among 290,000; inhibition, % at 10.9 µM;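 active = inhibition above the mean of all tested compounds plus 3 SD, set per campaign, cut at about 35% in these data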;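 also: 0% = DMSO wells and 100% = thioflavine S control wells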
#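 System: HCV NS3 helicase fragment; control set: DMSO and thioflavine S; technique: Cy5 fluorescence at 0 and 60 min, beacon hairpin quenching; reagent: beacon DNA duplex substrate plus ATP; replicates: singlicate; schedule: 1 h reaction at 25 °C, ATP-initiated; medium: MOPS buffer pH 6.5 with MgCl2, DTT, Tween20, BSA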
# PP1 inh: counter-screen for PP5 inhibitors: inhibitors of human PP1-alpha; purified PP1alpha, OMFP fluorescence; inhibition, % at 6.7 µM; P62136; hit rate 0.9% among 320,000;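 active = inhibition above the mean inhibition of all tested compounds plus 3 SD, computed separately for each screening campaign, cut at about 15% in these data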
# Target sequence (P62136 whole entry, looked up): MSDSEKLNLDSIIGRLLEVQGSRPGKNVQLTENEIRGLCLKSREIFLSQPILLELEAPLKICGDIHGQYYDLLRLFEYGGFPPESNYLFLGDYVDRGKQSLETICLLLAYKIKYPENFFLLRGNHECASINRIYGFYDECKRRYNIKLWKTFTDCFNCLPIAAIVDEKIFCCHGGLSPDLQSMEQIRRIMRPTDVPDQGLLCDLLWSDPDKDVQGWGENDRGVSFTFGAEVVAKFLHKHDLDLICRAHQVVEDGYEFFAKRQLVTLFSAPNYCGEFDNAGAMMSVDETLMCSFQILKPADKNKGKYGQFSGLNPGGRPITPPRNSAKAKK
# HCV core dimer: blocks dimerization of HCV core protein. TR-FRET GST/Flag-core106 dimerization, 1536-well. inhibition, % at 5 µM. hit rate 0.33% among 300,000. AID 1899;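 active = inhibition above the mean of all tested compounds plus 3 SD, set per screening campaign, cut at about 45% in these data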
#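 System – GST-tagged and Flag-tagged HCV core protein residues 1-106 · Repeats – one well for each compound · Technique – TR-FRET 671 and 617 nm emission · Doses – one concentration, 5 µM, in 0.5% DMSO · Times – 4 h, 22.5 °C incubation · Also added – Eu donor and XL665 acceptor anti-tag antibodies · Measure – percent inhibition of core106 dimerization signal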
# ZTA counter: blocks Epstein-Barr virus ZTA, an EBNA-1 counter-screen. P03206. inhibition, % at 11 µM. ZTA-DNA binding, fluorescence polarization. hit rate 0.15% among 320,000; in the data active = inhibition above about 33%
# Target sequence (P03206 whole entry, looked up): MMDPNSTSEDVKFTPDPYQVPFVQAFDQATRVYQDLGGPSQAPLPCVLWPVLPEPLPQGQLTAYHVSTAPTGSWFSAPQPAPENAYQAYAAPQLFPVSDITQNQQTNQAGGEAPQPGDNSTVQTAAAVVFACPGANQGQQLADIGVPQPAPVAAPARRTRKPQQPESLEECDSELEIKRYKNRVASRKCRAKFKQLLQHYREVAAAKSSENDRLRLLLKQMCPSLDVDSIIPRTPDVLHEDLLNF
# EBNA-1 inhibitor: blocks EBNA-1 binding to DNA. AID 1950. EBNA-1 DNA binding, fluorescence polarization. inhibition, % at 14.8 µM. hit rate 0.34% among 300,000; in the data active = inhibition above about 28%
# PP1 inh confirm: human PP1 phosphatase inhibition, confirmation; shares compounds with PP1 inh; purified PP1alpha, OMFP substrate fluorescence; inhibition, % at 6.7 µM; hit rate 52% among 1,900; AID 2358;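 active = mean PP1 inhibition above a set limit taken from the earlier primary screen, cut at about 15% in these data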
# PP5 inh counter: inhibits human PP5 phosphatase in PP1 counter-screen. shares compounds with PP1 inh. purified PP5c, OMFP fluorescence. inhibition, % at 6.7 µM. hit rate 4% among 1,900;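 active = mean PP5 inhibition over triplicate wells above about 9.5% taken from the earlier PP1 screen, limit read from the data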
# * hit, by the source's call; x = no result shown. This is a sample that favours compounds with a hit; in the whole collection about 1.9% have one here.
SMILES,NS3 helicase inh,PP1 inh,HCV core dimer,ZTA counter,EBNA-1 inhibitor,PP1 inh confirm,PP5 inh counter
O=C1c2cccc3cccc(c23)C(=O)N1c1nccs1,-2.4,-1.2,-6.4,-7.3,12.5,x,x
C/C(CC(=O)Nc1ccc(Cl)c(C(F)(F)F)c1)=N\NC(=O)c1cccc(O)c1,8.0,-4.0,3.2,18.9,8.2,x,x
COc1ccc(OCC(O)CNC(=O)Nc2ccccc2)cc1 (stereo not given),-0.1,0.4,-0.3,-8.9,1.4,x,x
Cc1ccc2nc(-c3ccncc3)c(Nc3ccccc3)n2c1,8.3,1.2,0.9,-9.8,12.0,x,x
COc1ccc(OC)c(S(=O)(=O)NCCS(=O)(=O)N2CCN(c3ccccc3)CC2)c1,4.7,-1.5,-2.5,-14.6,-8.0,x,x
CCCOc1ccc(C2C(C(=O)c3cc4ccccc4o3)=C(O)C(=O)N2c2cc(C)on2)cc1 (stereo not given),18.0,27.4*,-3.6,13.7,10.5,34.4*,1.5
O=C1NN(c2ccccc2)C(=O)/C1=C\c1cccc(OC(=O)c2cccs2)c1,15.3,4.3,25.5,10.5,4.0,x,x
CC1=NN(c2nc3ccccc3[nH]2)C(=O)/C1=C/N(C)C,-7.3,23.3*,1.6,-0.2,-11.5,-2.8,-1.2
C=Cn1cc[n+](CC(=O)c2ccc(-c3ccccc3)cc2)c1,-64.2,21.7*,1.4,0.4,-19.3,-1.6,-0.3
Cc1ccc(C(=O)Nc2nnc(CC(=O)N/N=C/c3ccc(O)c(O)c3)s2)cc1,15.9,17.7*,-16.5,-11.7,-11.2,8.6,-6.5
COc1cc(/C=N/N=C(/N)c2nonc2N)cc(Br)c1OCc1ccccc1C,-2.6,0.5,11.0,-5.5,10.3,x,x
COc1cc(/C=C(\C#N)C(=O)Nc2cccc(C(=O)O)c2)ccc1OCc1ccc(Cl)cc1,-14.1,31.4*,29.9,4.1,5.2,24.2*,1.7
COc1cc(/C=C2\SC(=S)N(CCCCC(=O)O)C2=O)ccc1OS(=O)(=O)c1ccc(C)cc1,x,31.1*,15.4,3.0,8.4,29.2*,2.6
COc1ccc(-n2c(C)cc(C(=O)Cn3nc(C(=O)O)c4ccccc4c3=O)c2C)cc1,0.8,15.2,27.3,4.5,13.8,x,x
Cc1cc(C(=O)COc2cccnc2[N+](=O)[O-])c(C)n1Cc1cccs1,15.6,18.2*,2.2,-13.8,1.4,2.2,1.2
CCCN(CC(=O)Nc1ccc(F)c(F)c1F)C(=O)C1=COCCO1,x,-1.9,-5.2,-10.8,-6.9,x,x
Cc1cccc(NC(=O)Cn2nnc(C(=O)Nc3ccc(F)c(Cl)c3)c2N)c1,23.0,19.2*,-6.6,-17.9,-9.9,-0.9,-3.9
Cc1ccc(CCNC(=O)CN(C)S(=O)(=O)c2ccc3c(c2)n(C)c(=O)c(=O)n3C)cc1,-7.6,-2.7,-0.7,-7.7,-10.4,x,x
COc1ccc(C(=O)NNC(=O)CSc2nnc(COc3ccccc3)n2C)cc1,4.7,-3.6,0.2,11.6,1.9,x,x
O=C(C[n+]1cc(-c2ccc(Cl)cc2)n2c1CCC2)Nc1nc(-c2ccc(F)cc2)cs1,-118.0,21.2*,-5.6,-1.5,-4.8,-8.1,1.4
O=C(Nc1ccc(OC(F)(F)F)cc1)c1ccc(S(=O)(=O)N2CCOCC2)o1,-17.8,-3.3,-0.2,-2.9,-2.8,x,x
C/C(=N/NC(=O)c1cc2ccccc2cc1O)C1C(=O)c2ccccc2C1=O,-3.4,24.2*,13.1,-0.2,11.5,16.6*,-3.8
CCOC(=O)N1C2=NC(C(=O)OC)=C(C(=O)OC)[C@@H]3N(C)c4ccccc4[C@]23C[C@H]1C(=O)OC,x,0.9,-12.3,-14.8,-5.3,x,x
Cc1ccn2c(Nc3ccc4c(c3)OCO4)c(-c3ccccn3)nc2c1,-14.8,28.3*,-13.5,-3.3,0.6,47.2*,-1.6
O=C(CCc1nc2ccccc2c(=O)[nH]1)N1CCN(S(=O)(=O)c2cccc(F)c2)CC1,11.1,0.5,-7.0,-10.1,0.0,x,x
SMILES,NS3 helicase inh,PP1 inh,HCV core dimer,ZTA counter,EBNA-1 inhibitor,PP1 inh confirm,PP5 inh counter
O=C(Nc1ccc2c(c1)CCCN2C(=O)c1cccs1)c1c(F)cccc1F,-11.1,-2.3,-4.0,-20.1,-29.7,x,x
Clc1ccccc1C(c1ccccc1)(c1ccccc1)n1ccnc1,-8.8,18.3*,-184.5,-7.7,11.9,5.5,-3.5
Cc1nc2c(O)cccc2cc1CO,9.6,-3.0,0.5,-0.6,14.9,x,x
CCOc1ccc(S(=O)(=O)NCCC(=O)N2CC(C)CC(C)C2)cc1 (stereo not given),x,78.9*,0.1,-5.3,0.6,-5.9,-4.9
Cc1cccc(NC(=S)NCc2ccc3c(c2)cc(C)n3C)c1C,-16.6,17.9*,-43.8,-10.3,-8.8,3.0,-0.8
CCN(CC)C(=O)Cn1cc(S(=O)(=O)CC(=O)Nc2ccc(F)cc2F)c2ccccc21,-1.0,-1.1,-7.0,16.2,-2.9,x,x
O=c1cc(-c2ccccc2Cl)oc2c(NS(=O)(=O)c3ccccc3OC(F)(F)F)ccc(O)c12,x,24.2*,1.1,-16.7,0.1,6.6,0.3
COc1ccc(C2CC(c3ccccc3)=NN2c2ccc(C(N)=O)cc2)cc1 (stereo not given),-30.5,4.5,9.3,9.8,1.1,x,x
Cc1ccc(S(=O)(=O)N2[C@@H](c3cccc(Cl)c3)C(C(=O)O)=CC[C@H]2c2ccc(Cl)cc2)cc1,x,18.7*,27.1,6.8,10.2,10.1,1.8
O=C1OC(=O)C2C1[C@@H]1CC[C@H]2O1 (stereo not given in full),11.4,79.1*,-0.1,21.2,0.8,65.9*,68.5*
Cc1cccc2c1Sc1ccc(Cl)cc1CC2N1CCNCC1 (stereo not given),x,18.8*,-19.9,-5.8,6.7,-3.7,-2.2
Cc1ccc(C(=O)OC(C)C(=O)NC2CCCCC2C)cc1S(=O)(=O)N1CCCCC1 (stereo not given),-1.2,0.4,9.9,-8.1,-1.1,x,x
CCOc1ccc(-c2ccc(/C=C3/C(=N)N4C=CSC4=NC3=O)o2)c([N+](=O)[O-])c1,9.9,-1.4,5.7,4.0,-4.7,x,x
COc1cc(NC(=O)c2cc(S(=O)(=O)N3CCCCC3)c[nH]2)cc(OC)c1,2.2,17.6*,8.2,5.7,6.7,12.2,-3.8
O=C(CSc1ccc(-c2cccs2)nn1)NCCc1ccccc1,0.5,-3.6,10.7,0.2,6.9,x,x
COc1cc(C)c(CN2CCC(n3nccc3NC(=O)C3CC3)CC2)cc1C,1.0,-1.9,10.6,18.9,0.2,x,x
c1ccc(-c2nc3cc4ccccc4cc3[nH]2)nc1,2.0,30.1*,-8.8,10.1,13.5,19.6*,3.6
CCNC(=O)NC(=O)C(C)OC(=O)CCCSc1nc2ccccc2s1 (stereo not given),-5.9,-0.2,-6.9,-12.6,8.6,x,x
COc1ccc(C2=CC3=CC(=O)C(C)(O)C(=O)C3=CO2)cc1 (stereo not given),x,17.8*,18.8,5.5,2.9,13.3,0.4
Fc1cccc(Cl)c1CSc1ccc(-c2cccnc2)nn1,-0.8,58.2*,3.2,-0.8,10.8,-0.8,-0.5
